Assay outcomes as filed in PubChem BioAssay.
This is a sample that favours compounds with a hit; in the whole collection about 3.5% have one here.
MrgX1 PAM = positive allosteric modulators of MrgX1, primary screen, HEK293 cells, Fluo-4 calcium flux | 310,000 tested, 0.63% active | FDSS; stronger effect = higher value | B-score at 10 µM | Mas-related G-protein coupled receptor member X1 (Homo sapiens), Q96LB2;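 active = plate-corrected calcium response at least 3 library SD above typical, normal starting fluorescence, not activating the receptor alone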;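 note: compound read alongside a low EC10 to EC30 dose of BAM8-22 agonist; peak minus trough fluorescence over baseline measured at the second addition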
Target sequence (Q96LB2 whole entry, looked up): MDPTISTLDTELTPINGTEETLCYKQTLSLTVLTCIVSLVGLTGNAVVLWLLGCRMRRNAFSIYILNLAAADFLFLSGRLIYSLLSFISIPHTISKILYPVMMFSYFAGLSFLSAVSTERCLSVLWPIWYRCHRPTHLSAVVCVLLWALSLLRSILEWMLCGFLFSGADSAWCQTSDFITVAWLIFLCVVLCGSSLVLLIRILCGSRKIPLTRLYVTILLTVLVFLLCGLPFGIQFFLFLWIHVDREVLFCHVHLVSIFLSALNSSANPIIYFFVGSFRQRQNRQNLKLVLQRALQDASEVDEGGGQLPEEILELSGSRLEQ
MrgX1 antag = antagonists of human MrgX1 receptor, primary screen, HEK293 cells, Fluo-4 calcium flux | BAM8-22 antagonism; stronger effect = lower value | B-score at 10 µM | 310,000 tested, 1.3% active;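 active = calcium-response B-score plate-corrected more than 3 library SD below zero, starting fluorescence within 5 deviations, no agonist response on first addition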;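 note: peak minus trough fluorescence over baseline after final BAM8-22 challenge near maximal dose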
RGS4 act = RGS4 potentiators or activators, primary screen, cell-based, HEK293 M3R inducible RGS4, calcium flux; carbachol calcium flux Fluo4; stronger effect = lower value; B-score at 10 µM; 310,000 tested, 0.92% active; AID 463111, 2010;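 active = B-score of the integrated calcium signal more than 4 SD below the library mean, with starting fluorescence not abnormally high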;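 note: negative B-score means reduced calcium response which marks RGS4 activation or potentiation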
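test system = HEK293 cells with stable M3R and inducible RGS4 | schedule = recording 10 s baseline at 1 Hz, 100 s post-agonist | technique = Fluo4-AM (2 µM) calcium-flux fluorescence, kinetic read | measure = Agonist-evoked peak-minus-minimum fluorescence over baseline, integrated ratio, B score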
RGS4 block = RGS4 inhibitors, primary screen, cell-based, HEK293 M3R inducible RGS4, calcium flux | B-score at 10 µM | 310,000 tested, 0.45% active | Fluo-4 calcium flux; stronger effect = higher value; triggered by carbachol at its EC20 | AID 463165, 2010 | Regulator of G-protein signaling 4 (Homo sapiens), P49798;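 active = B-score, a plate-corrected calcium signal, over three deviations above library mean, with baseline fluorescence within five deviations of library mean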;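 note: RGS4 expression induced by doxycycline in cells with stable M3 receptor; B-score is computed from the integrated fluorescence ratio over baseline after carbachol; higher B-score means a larger calcium signal and so more RGS4 inhibition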
Target sequence (P49798 whole entry, looked up): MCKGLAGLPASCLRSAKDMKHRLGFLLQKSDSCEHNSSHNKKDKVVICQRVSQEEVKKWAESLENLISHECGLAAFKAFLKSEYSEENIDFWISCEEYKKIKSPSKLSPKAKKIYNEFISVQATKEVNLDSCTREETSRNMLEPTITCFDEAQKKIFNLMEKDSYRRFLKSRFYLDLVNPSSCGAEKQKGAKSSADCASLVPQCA
MrgX1 ag = agonists of human MrgX1 receptor, primary screen, HEK293 cells, Fluo-4 calcium flux; Fluo-4 calcium fluorescence, agonist mode; stronger effect = higher value; AID 588627, 2011; B-score at 10 µM; Mas-related G-protein coupled receptor member X1 (Homo sapiens), Q96LB2; 310,000 tested, 0.44% active;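 active = calcium response B-score plate-corrected fluorescence ratio at least 3 library SD, with starting fluorescence B-score inside 5 SD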
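Test system: HEK293 cells stably expressing human MrgX1 receptor; Input: fifteen thousand cells per well; Dosing: compound delivered in addition one of three; Schedule: overnight seeding, then 1 h dark dye loading; Technique: Fluo-4 NW calcium fluorescence; Measure: B-scored fluorescence response ratio; Controls: positive and negative controls per plate.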
MrgX1 antag conf = MrgX1 receptor antagonists, duplicate retest, confirmation, HEK293 cells, Fluo-4 calcium flux | shares compounds with MrgX1 antag | 2,300 tested, 19% active | BAM8-22 calcium flux; stronger effect = lower value | remaining BAM8-22 calcium response % of control (stronger effect = lower value), % at 10 µM;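 active = remaining agonist calcium response no higher than 100% minus 3 SD of agonist-only control wells, with starting fluorescence near control levels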;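 note: agonist BAM8-22 given at a near maximal EC90 to ECmax level; peak minus minimum fluorescence divided by baseline after agonist addition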
HEK293 Ca flux = nonspecific calcium signal in parental HEK293, confirmation, counter-screen for MrgX1 antagonist project, parental HEK293 cells, Fluo-4 calcium flux | AID 624111, 2012 | fluorescence ratio F(max-min)/F0 at 10 µM | Fluo-4 calcium fluorescence, FDSS | shares compounds with MrgX1 antag | 4,000 tested, 2% active;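 active = duplicate-averaged calcium fluorescence ratio at least three times the standard deviation of buffer wells, a nonspecific response in parental cells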
HEK293 Ca counter = calcium response in parental HEK293 cells, primary screen, counter-screen for MrgX1 allosteric activator project, cell-based, Fluo-4 calcium flux, duplicate. shares compounds with MrgX1 antag. Fluo-4 fluorescence ratio; stronger effect = higher value. fluorescence ratio F(max-min)/F0 at 10 µM. 4,000 tested, 0.4% active;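 active = calcium fluorescence ratio, averaged over duplicates, at least 3 SD of the buffer-well ratio, meaning a nonspecific response in receptor-free cells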;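 note: untransfected parental HEK293 lacking MrgX1 used as counterscreen for MrgX1 allosteric activators; fluorescence change taken during the second addition on a kinetic imager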
HEK293 Ca cntr2 = calcium response in parental HEK293 cells, primary screen, counter-screen for MrgX1 agonist project, cell-based, Fluo-4 calcium flux, duplicate, agonist mode; shares compounds with MrgX1 antag; Fluo-4 calcium fluorescence (FDSS); stronger effect = higher value; fluorescence ratio F(max-min)/F0 at 10 µM; 4,000 tested, 8.7% active;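 active = calcium fluorescence ratio at least three times the spread of buffer wells, meaning a non-specific response in parental cells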
Starred values were filed as active, the others as inactive; i = inactive; · = not tested or not shown.

SMILES	MrgX1 PAM	MrgX1 antag	RGS4 act	RGS4 block	MrgX1 ag	MrgX1 antag conf	HEK293 Ca flux	HEK293 Ca counter	HEK293 Ca cntr2
Nc1nnnn1/N=C/C(Br)=C/c1ccccc1	i	-5.1*	i	i	i	i	i	i	i
Cc1onc(-c2ccccc2)c1C(=O)NC(=S)NNC(=O)c1ccc(O)cc1	i	i	i	i	i	·	·	·	·
CSc1cccc(NC(=S)N(CCC(C)C)C2CCN(C(C)C)CC2)c1	i	-6.3*	i	i	i	i	i	i	i
CC(=O)c1ccccc1OC(=O)COc1ccc([N+](=O)[O-])cc1	i	i	i	i	i	·	·	·	·
CC(C)Cc1ccc(C(C)C(=O)Nc2ccc(O)cc2)cc1 (stereo not drawn)	i	-8.2*	i	i	i	i	i	i	66*
COc1ccc(C(C)=O)cc1CN(c1ccccc1OC)S(=O)(=O)c1cccs1	i	i	i	i	i	·	·	·	·
COc1ccc(C)cc1NC(=O)C1CCCN(S(=O)(=O)c2cccnc2)C1 (stereo not drawn)	i	i	i	i	i	·	·	·	·
Cc1ccc(N2CCC(N3CCN(C)C(CCO)C3)CC2)cc1 (stereo not drawn)	i	-5*	i	i	i	i	i	i	i
COc1cccc(NS(=O)(=O)c2c(C)cc(C)cc2C)c1	i	-5.2*	i	i	i	i	i	i	i
CC1CCCCC1NC(=O)CN1CCN(Cc2ccccc2Cl)C1=O (stereo not drawn)	i	-10*	i	i	i	84%*	i	i	i
Fc1ccc(OCCOCCN2CCCC2)cc1	i	i	i	i	i	·	·	·	·
Cc1cc(C)cc(CC(Cc2nc3ccccc3[nH]2)c2nc3ccccc3[nH]2)c1 (stereo not drawn)	i	i	i	i	i	·	·	·	·
CN(C)S(=O)(=O)c1cccc(NC(=O)c2ccc(COc3ccccc3)cc2)c1	i	-4.8*	-7.2*	i	i	57%*	i	i	i
Cc1ccc(Sc2nnc(-c3ccccc3)cc2C#N)cc1	i	i	i	i	i	·	·	·	·
N#CCSc1nnc(Cc2ccc3c(c2)OCO3)o1	i	-5.4*	i	i	i	i	i	i	i
COc1cc2ccccc2nn1	i	i	i	i	i	·	·	·	·
O=S(=O)(Cc1ncc(C(F)(F)F)cc1Cl)c1ccccc1	i	i	i	i	i	·	·	·	·
Cc1ccc(S(=O)(=O)c2nc(-c3cccs3)oc2SCC(N)=O)cc1	i	-7.1*	i	i	i	i	i	i	i
Cc1ccc(Nc2c3c(nc4ncnn24)CCC3)cc1	i	-7.2*	i	i	i	i	i	i	i
COc1cccc(C(O)c2nc3ccccc3n2C(C)C)c1 (stereo not drawn)	i	-6.3*	i	i	i	i	i	i	i
CN(CC(=O)Nc1cccc(F)c1)C(=O)CCCc1cccs1	i	i	i	i	i	·	·	·	·
CCOC(=O)c1sc2cc([N+](=O)[O-])cc(SCCO)c2c1N	i	i	i	i	i	·	·	·	·
Cc1cccc2cc3c(N)c(C(=O)N4CCc5ccccc54)sc3nc12	i	-8.4*	i	i	i	i	0.48*	i	59*
O=C(NCCN1CCOCC1)c1ccccc1N1C(=O)[C@@H]2Cc3c([nH]c4ccccc34)C(c3ccccc3)N2C1=O (stereo partly drawn)	i	-6.8*	i	i	i	i	i	i	i
Cc1cc(C)cc(C(=O)NN2CCN(C)CC2)c1	i	i	i	i	i	·	·	·	·
SMILES	MrgX1 PAM	MrgX1 antag	RGS4 act	RGS4 block	MrgX1 ag	MrgX1 antag conf	HEK293 Ca flux	HEK293 Ca counter	HEK293 Ca cntr2
Cc1ccc2c(c1)N(CC(=O)NCC(C)c1ccccc1)C(=O)c1cccnc1O2 (stereo not drawn)	i	i	i	i	i	·	·	·	·
O=C(NCC(O)c1ccccc1)c1ccc(Cl)c(S(=O)(=O)N2CCCC2)c1 (stereo not drawn)	i	i	i	i	i	·	·	·	·
CCCCNC(=O)COC(=O)c1ccc(C)c(NC(=O)c2ccco2)c1	i	i	i	i	i	·	·	·	·
CN1CCN(C2=Nc3c(Cl)cc(Cl)c4cccc2c34)CC1	i	-5.8*	i	i	i	i	i	i	49*
CCNC(=S)NCc1ccco1	i	-6.2*	i	i	i	i	i	i	i
COC(=O)c1cccc(S(=O)(=O)N2CCCC2)c1	i	-5.9*	i	i	i	i	i	i	i
CCOc1ccc(C2C(C#N)=C(N)Oc3cc(C)n(CCN(C)C)c(=O)c32)cc1OCC (stereo not drawn)	i	-4.5*	i	i	i	i	i	i	i
S=C(NCc1cccnc1)Nc1cc(Cl)cc(Cl)c1	i	-5.1*	i	i	i	72%*	i	i	58*
O=C(NCc1ccc(Cl)cc1Cl)C1CCN(S(=O)(=O)c2ccc3c(c2)OCCCO3)CC1	i	-7.1*	i	i	i	i	i	i	i
Cn1c(=O)c2c(nc(CN3CCc4ccccc4C3)n2Cc2ccc(Cl)cc2)n(C)c1=O	i	i	i	i	i	·	·	·	·
